Source: publication PMC13170702 (Nuclear medicine and biology, 2025)

Experiment: organ radiation dose estimates, OLINDA 2.0, ICRP-103
Assay type: in vivo, human
How it was run: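 Whole-body PET-MR ran as nine scans to 214 min. Organ VOIs were drawn in AMIDE, giving decay-corrected %IA per VOI; remainder = whole body minus measured organs. TIACs came from the EXM exponential model (OLINDA 1.1). Per-participant organ doses were computed in OLINDA 2.0 with 73 kg adult male or 60 kg female models. Effective dose (mSv) = organ absorbed doses × ICRP-103 tissue weighting factors.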

With `COC(=O)[C@@H](N)CC(=O)Nc1ccc2c(c1)Cc1cc([18F])ccc1-2` [[^18F]RP-115, methyl N^4-(7-[^18F]fluoro-9H-fluoren-2-yl)asparaginate] the “Effective dose (whole body)” value (F1 (189 MBq)) was 4.54 mSv, the “Estimated absorbed dose, Adrenals” value (F1 (189 MBq)) was 5.94 mGy and the “Estimated absorbed dose, Brain” value (F1 (189 MBq)) was 3.21 mGy. The “Estimated absorbed dose, Breasts” value (F1 (189 MBq)) was 1.71 mGy, the “Estimated absorbed dose, Colon, left” value (F1 (189 MBq)) was 2.85 mGy and the “Estimated absorbed dose, Colon, right” value (F1 (189 MBq)) was 2.77 mGy. The “Estimated absorbed dose, Esophagus” value (F1 (189 MBq)) was 2.98 mGy, the “Estimated absorbed dose, Eyes” value (F1 (189 MBq)) was 1.59 mGy and the “Estimated absorbed dose, Gallbladder wall” value (F1 (189 MBq)) was 5.09 mGy. The “Estimated absorbed dose, Heart wall” value (F1 (189 MBq)) was 4.40 mGy, the “Estimated absorbed dose, Kidneys” value (F1 (189 MBq)) was 32.6 mGy and the “Estimated absorbed dose, Liver” value (F1 (189 MBq)) was 8.25 mGy. The “Estimated absorbed dose, Lungs” value (F1 (189 MBq)) was 10.2 mGy, the “Estimated absorbed dose, Osteogenic cells” value (F1 (189 MBq)) was 1.77 mGy and the “Estimated absorbed dose, Ovaries” value (F1 (189 MBq)) was 2.77 mGy. For the same compound, the “Estimated absorbed dose, Pancreas” value (F1 (189 MBq)) was 5.49 mGy, the “Estimated absorbed dose, Rectum” value (F1 (189 MBq)) was 3.34 mGy and the “Estimated absorbed dose, Red marrow” value (F1 (189 MBq)) was 2.26 mGy. The “Estimated absorbed dose, Salivary glands” value (F1 (189 MBq)) was 1.69 mGy, the “Estimated absorbed dose, Small intestine” value (F1 (189 MBq)) was 7.43 mGy and the “Estimated absorbed dose, Spleen” value (F1 (189 MBq)) was 10.1 mGy. For the same compound, the “Estimated absorbed dose, Stomach wall” value (F1 (189 MBq)) was 3.08 mGy, the “Estimated absorbed dose, Thymus” value (F1 (189 MBq)) was 7.59 mGy and the “Estimated absorbed dose, Thyroid” value (F1 (189 MBq)) was 2.36 mGy. The “Estimated absorbed dose, Urinary bladder wall” value (F1 (189 MBq)) was 16.2 mGy, the “Estimated absorbed dose, Uterus” value (F1 (189 MBq)) was 4.55 mGy and the “Effective dose (whole body)” value (F2, no voiding (355 MBq)) was 9.27 mSv. The “Estimated absorbed dose, Adrenals” value (F2, no voiding (355 MBq)) was 11.7 mGy, the “Estimated absorbed dose, Brain” value (F2, no voiding (355 MBq)) was 5.33 mGy and the “Estimated absorbed dose, Breasts” value (F2, no voiding (355 MBq)) was 2.78 mGy. For the same compound, the “Estimated absorbed dose, Colon, left” value (F2, no voiding (355 MBq)) was 4.83 mGy, the “Estimated absorbed dose, Colon, right” value (F2, no voiding (355 MBq)) was 4.76 mGy and the “Estimated absorbed dose, Esophagus” value (F2, no voiding (355 MBq)) was 5.40 mGy. The “Estimated absorbed dose, Eyes” value (F2, no voiding (355 MBq)) was 2.43 mGy, the “Estimated absorbed dose, Gallbladder wall” value (F2, no voiding (355 MBq)) was 9.31 mGy and the “Estimated absorbed dose, Heart wall” value (F2, no voiding (355 MBq)) was 6.93 mGy. For the same compound, the “Estimated absorbed dose, Kidneys” value (F2, no voiding (355 MBq)) was 93.4 mGy, the “Estimated absorbed dose, Liver” value (F2, no voiding (355 MBq)) was 15.5 mGy and the “Estimated absorbed dose, Lungs” value (F2, no voiding (355 MBq)) was 21.1 mGy. For the same compound, the “Estimated absorbed dose, Osteogenic cells” value (F2, no voiding (355 MBq)) was 2.97 mGy, the “Estimated absorbed dose, Ovaries” value (F2, no voiding (355 MBq)) was 5.90 mGy and the “Estimated absorbed dose, Pancreas” value (F2, no voiding (355 MBq)) was 7.60 mGy. For the same compound, the “Estimated absorbed dose, Rectum” value (F2, no voiding (355 MBq)) was 7.07 mGy, the “Estimated absorbed dose, Red marrow” value (F2, no voiding (355 MBq)) was 4.01 mGy and the “Estimated absorbed dose, Salivary glands” value (F2, no voiding (355 MBq)) was 2.62 mGy. For the same compound, the “Estimated absorbed dose, Small intestine” value (F2, no voiding (355 MBq)) was 9.87 mGy, the “Estimated absorbed dose, Spleen” value (F2, no voiding (355 MBq)) was 7.49 mGy and the “Estimated absorbed dose, Stomach wall” value (F2, no voiding (355 MBq)) was 5.08 mGy. For the same compound, the “Estimated absorbed dose, Thymus” value (F2, no voiding (355 MBq)) was 8.99 mGy, the “Estimated absorbed dose, Thyroid” value (F2, no voiding (355 MBq)) was 17.5 mGy and the “Estimated absorbed dose, Urinary bladder wall” value (F2, no voiding (355 MBq)) was 28.7 mGy. The “Estimated absorbed dose, Uterus” value (F2, no voiding (355 MBq)) was 47.6 mGy, the “Effective dose (whole body)” value (F3 (117 MBq)) was 2.27 mSv and the “Estimated absorbed dose, Adrenals” value (F3 (117 MBq)) was 3.65 mGy. For the same compound, the “Estimated absorbed dose, Brain” value (F3 (117 MBq)) was 1.52 mGy, the “Estimated absorbed dose, Breasts” value (F3 (117 MBq)) was 1.09 mGy and the “Estimated absorbed dose, Colon, left” value (F3 (117 MBq)) was 1.77 mGy. For the same compound, the “Estimated absorbed dose, Colon, right” value (F3 (117 MBq)) was 1.81 mGy, the “Estimated absorbed dose, Esophagus” value (F3 (117 MBq)) was 1.78 mGy and the “Estimated absorbed dose, Eyes” value (F3 (117 MBq)) was 1.01 mGy. For the same compound, the “Estimated absorbed dose, Gallbladder wall” value (F3 (117 MBq)) was 3.38 mGy, the “Estimated absorbed dose, Heart wall” value (F3 (117 MBq)) was 2.27 mGy and the “Estimated absorbed dose, Kidneys” value (F3 (117 MBq)) was 21.4 mGy. For the same compound, the “Estimated absorbed dose, Liver” value (F3 (117 MBq)) was 6.07 mGy, the “Estimated absorbed dose, Lungs” value (F3 (117 MBq)) was 4.63 mGy and the “Estimated absorbed dose, Osteogenic cells” value (F3 (117 MBq)) was 1.11 mGy. The “Estimated absorbed dose, Ovaries” value (F3 (117 MBq)) was 1.54 mGy, the “Estimated absorbed dose, Pancreas” value (F3 (117 MBq)) was 2.79 mGy and the “Estimated absorbed dose, Rectum” value (F3 (117 MBq)) was 1.46 mGy. The “Estimated absorbed dose, Red marrow” value (F3 (117 MBq)) was 1.39 mGy, the “Estimated absorbed dose, Salivary glands” value (F3 (117 MBq)) was 1.09 mGy and the “Estimated absorbed dose, Small intestine” value (F3 (117 MBq)) was 3.98 mGy. The “Estimated absorbed dose, Spleen” value (F3 (117 MBq)) was 3.58 mGy, the “Estimated absorbed dose, Stomach wall” value (F3 (117 MBq)) was 1.87 mGy and the “Estimated absorbed dose, Thymus” value (F3 (117 MBq)) was 2.50 mGy. The “Estimated absorbed dose, Thyroid” value (F3 (117 MBq)) was 2.20 mGy, the “Estimated absorbed dose, Urinary bladder wall” value (F3 (117 MBq)) was 1.54 mGy and the “Estimated absorbed dose, Uterus” value (F3 (117 MBq)) was 3.86 mGy. The “Effective dose (whole body)” value (F4 (167 MBq)) was 3.28 mSv, the “Estimated absorbed dose, Adrenals” value (F4 (167 MBq)) was 4.53 mGy and the “Estimated absorbed dose, Brain” value (F4 (167 MBq)) was 2.64 mGy. For the same compound, the “Estimated absorbed dose, Breasts” value (F4 (167 MBq)) was 1.41 mGy, the “Estimated absorbed dose, Colon, left” value (F4 (167 MBq)) was 2.41 mGy and the “Estimated absorbed dose, Colon, right” value (F4 (167 MBq)) was 2.41 mGy. For the same compound, the “Estimated absorbed dose, Esophagus” value (F4 (167 MBq)) was 2.41 mGy, the “Estimated absorbed dose, Eyes” value (F4 (167 MBq)) was 1.33 mGy and the “Estimated absorbed dose, Gallbladder wall” value (F4 (167 MBq)) was 3.61 mGy. For the same compound, the “Estimated absorbed dose, Heart wall” value (F4 (167 MBq)) was 4.15 mGy, the “Estimated absorbed dose, Kidneys” value (F4 (167 MBq)) was 28.1 mGy and the “Estimated absorbed dose, Liver” value (F4 (167 MBq)) was 6.74 mGy. The “Estimated absorbed dose, Lungs” value (F4 (167 MBq)) was 7.74 mGy, the “Estimated absorbed dose, Osteogenic cells” value (F4 (167 MBq)) was 1.45 mGy and the “Estimated absorbed dose, Ovaries” value (F4 (167 MBq)) was 2.17 mGy. The “Estimated absorbed dose, Pancreas” value (F4 (167 MBq)) was 3.86 mGy, the “Estimated absorbed dose, Rectum” value (F4 (167 MBq)) was 2.14 mGy and the “Estimated absorbed dose, Red marrow” value (F4 (167 MBq)) was 1.84 mGy. For the same compound, the “Estimated absorbed dose, Salivary glands” value (F4 (167 MBq)) was 1.41 mGy, the “Estimated absorbed dose, Small intestine” value (F4 (167 MBq)) was 8.53 mGy and the “Estimated absorbed dose, Spleen” value (F4 (167 MBq)) was 3.75 mGy. For the same compound, the “Estimated absorbed dose, Stomach wall” value (F4 (167 MBq)) was 2.46 mGy, the “Estimated absorbed dose, Thymus” value (F4 (167 MBq)) was 4.47 mGy and the “Estimated absorbed dose, Thyroid” value (F4 (167 MBq)) was 2.53 mGy. For the same compound, the “Estimated absorbed dose, Urinary bladder wall” value (F4 (167 MBq)) was 4.45 mGy, the “Estimated absorbed dose, Uterus” value (F4 (167 MBq)) was 6.39 mGy and the “Effective dose (whole body)” value (Female n=4, mean±SD) was 0.0223±0.0033 mSv/MBq. The “Estimated dose, Adrenals” value (Female n=4, mean±SD) was 0.0307±0.0025 mGy/MBq, the “Estimated dose, Brain” value (Female n=4, mean±SD) was 0.0152±0.0017 mGy/MBq and the “Estimated dose, Breasts” value (Female n=4, mean±SD) was 0.00866±0.00067 mGy/MBq. For the same compound, the “Estimated dose, Esophagus” value (Female n=4, mean±SD) was 0.0152±0.0006 mGy/MBq, the “Estimated dose, Eyes” value (Female n=4, mean±SD) was 0.00797±0.00081 mGy/MBq and the “Estimated dose, Gallbladder wall” value (Female n=4, mean±SD) was 0.0259±0.0031 mGy/MBq. For the same compound, the “Estimated dose, Heart wall” value (Female n=4, mean±SD) was 0.0218±0.0027 mGy/MBq, the “Estimated dose, Kidneys” value (Female n=4, mean±SD) was 0.197±0.045 mGy/MBq and the “Estimated dose, Left colon” value (Female n=4, mean±SD) was 0.0146±0.0007 mGy/MBq. The “Estimated dose, Liver” value (Female n=4, mean±SD) was 0.0449±0.0049 mGy/MBq, the “Estimated dose, Lungs” value (Female n=4, mean±SD) was 0.0499±0.0088 mGy/MBq and the “Estimated dose, Osteogenic cells” value (Female n=4, mean±SD) was 0.00899±0.00054 mGy/MBq. For the same compound, the “Estimated dose, Ovaries” value (Female n=4, mean±SD) was 0.0144±0.0017 mGy/MBq, the “Estimated dose, Pancreas” value (Female n=4, mean±SD) was 0.0244±0.0033 mGy/MBq and the “Estimated dose, Rectum” value (Female n=4, mean±SD) was 0.0157±0.0037 mGy/MBq. For the same compound, the “Estimated dose, Red marrow” value (Female n=4, mean±SD) was 0.0116±0.0005 mGy/MBq, the “Estimated dose, Right colon” value (Female n=4, mean±SD) was 0.0145±0.0009 mGy/MBq and the “Estimated dose, Salivary Glands” value (Female n=4, mean±SD) was 0.0085±0.0008 mGy/MBq. For the same compound, the “Estimated dose, Small intestine” value (Female n=4, mean±SD) was 0.0381±0.0098 mGy/MBq, the “Estimated dose, Spleen” value (Female n=4, mean±SD) was 0.0319±0.0150 mGy/MBq and the “Estimated dose, Stomach wall” value (Female n=4, mean±SD) was 0.0153±0.0010 mGy/MBq. For the same compound, the “Estimated dose, Thymus” value (Female n=4, mean±SD) was 0.0284±0.0082 mGy/MBq.
